Data on ten compounds can be found in ChEMBL document CHEMBL1147877, “Synthesis of novel triheterocyclic thiazoles as anti-inflammatory and analgesic agents” (2007).

Test [1] relates to Rattus norvegicus. In words: Antiinflammatory activity in rat assessed as inhibition of formalin-induced paw oedema at 100 mg/kg, ip after 8 hrs. The test is classed as functional. Particulars: route intraperitoneal. The method in brief:
(§1)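 Albino rats of either sex, six per group, with plain 2% CMC as control. Formalin injected into the paw to induce oedema. Paw volume measured by plethysmograph (mercury displacement) immediately after injection (0 h), then at 0.5, 1, 2, 4, 8, 12 and 24 h. Results given as % inhibition of inflammation. P < 0.05 taken as significant.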

In test [2] the test system is Rattus norvegicus. In words: Antiinflammatory activity in rat assessed as inhibition of formalin-induced paw oedema at 100 mg/kg, ip after 12 hrs. The test is classed as functional. Particulars: route intraperitoneal. The method in brief: as §1
Test [3] deals with Rattus norvegicus. The test is described as follows: Antiinflammatory activity in rat assessed as inhibition of formalin-induced paw oedema at 100 mg/kg, ip after 1 hr. The test is classed as functional. Particulars: route intraperitoneal. The method in brief:
as §1

Test [4] concerns Mus musculus. In words: Analgesic activity in Albino mouse assessed as inhibition of acetic acid-induced writhing responses at 100 mg/kg, po. Also on record: scale not given: the % may be the effect or the level left. (In general: An intraperitoneal irritant provokes the stretching counted in writhing tests.)
The test system of test [5] is Mus musculus. The test is described as follows: Acute toxicity in Albino mouse at 100 mg/kg after 24 hrs. Format: functional, organism-based. Also on record: dose 100 mg/kg. The gist of the method: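 Albino mice (20–25 g), fasted overnight, dosed across 1000–100 mg/kg body weight and watched for 24 h for signs of acute toxicity, e.g. raised or lowered motor activity, tremors, convulsion, sedation, lacrimation.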

For test [6], the system named is Rattus norvegicus. In words: Antiinflammatory activity in rat assessed as inhibition of formalin-induced paw oedema at 100 mg/kg, ip after 2 hrs. The test is classed as functional. The following applies: route intraperitoneal. The method in brief: as §1
Test [7] concerns Rattus norvegicus. The test is described as follows: Antiinflammatory activity in rat assessed as inhibition of formalin-induced paw oedema at 100 mg/kg, ip after 4 hrs. The test is classed as functional. The following applies: route intraperitoneal. The method in brief: as §1
The test system of test [8] is Rattus norvegicus. In words: Antiinflammatory activity in rat assessed as inhibition of formalin-induced paw oedema at 100 mg/kg, ip. Particulars: route intraperitoneal. Format: functional. The gist of the method: as §1
The test system of test [9] is Rattus norvegicus. The test is described as follows: Antiinflammatory activity in rat assessed as inhibition of formalin-induced paw oedema at 100 mg/kg, ip after 24 hrs. Format: functional. Particulars: route intraperitoneal. The method in brief: as §1
The subject of test [10] is Rattus norvegicus. The test is described as follows: Antiinflammatory activity in rat assessed as inhibition of formalin-induced paw oedema at 100 mg/kg, ip after 0.5 hrs. Format: functional. The following applies: route intraperitoneal. The gist of the method:
as §1

On to `O=c1cc(CNc2nc(-c3cc4cc(Br)ccc4oc3=O)cs2)c2ccc(Cl)cc2[nH]1`, for which the inhibition in vivo at 100 mg/kg is 24.5% with Rattus norvegicus [1]; 23.2% in the test with Rattus norvegicus [2]; 5.8% in the test with Rattus norvegicus [3]; 9.09% with Rattus norvegicus [6]; 13.3% in the test with Rattus norvegicus [7]; 2.4% in the test on Rattus norvegicus [8]. Further, the inhibition in vivo at 100 mg/kg with Rattus norvegicus [9] came out at 18.4%; with Rattus norvegicus [10], 5.26%. For the same compound, the Activity with Mus musculus [4] is 64.94%; in the test with Mus musculus [5], “Not toxic”.
On to `O=c1cc(CNc2nc(-c3cc4cc(Br)cc(Br)c4oc3=O)cs2)c2cc(Cl)ccc2[nH]1`, for which the inhibition in vivo at 100 mg/kg in the test with Rattus norvegicus [1] turned out to be 21.9%; in the test on Rattus norvegicus [2] it was 14.4%; in the test with Rattus norvegicus [3], 13.8%; in the test with Rattus norvegicus [6] it was 17.8%; with Rattus norvegicus [7] it was 29.8%; in the test with Rattus norvegicus [8], 2.85%. Moreover, the results for the inhibition in vivo at 100 mg/kg with Rattus norvegicus [9] and with Rattus norvegicus [10] were 9.35% and 6.75%, respectively. For the same compound, the Activity is 48.7% with Mus musculus [4] and “Not toxic” in the test on Mus musculus [5].
Turning to `CC(=O)Oc1ccccc1C(=O)O` [ASPIRIN], the inhibition in vivo at 100 mg/kg in the test with Rattus norvegicus [1] turned out to be 39.7%; with Rattus norvegicus [2] it was 22.2%; with Rattus norvegicus [3], 17.1%; with Rattus norvegicus [6], 29.9%; with Rattus norvegicus [7], 49.9%; in the test with Rattus norvegicus [8], 5.97%. The inhibition in vivo at 100 mg/kg in the test with Rattus norvegicus [9] turned out to be 17.4%; with Rattus norvegicus [10], 9.76%. In addition, the Activity with Mus musculus [4] is 81.56%.
For `Cc1cccc2c(CNc3nc(-c4cc5ccccc5oc4=O)cs3)cc(=O)[nH]c12`, in the test on Mus musculus [5], the Activity entry was “Not toxic”.
Turning to `O=c1cc(CNc2nc(-c3cc4ccccc4oc3=O)cs2)c2cc(Cl)ccc2[nH]1`, the Activity entry in the test on Mus musculus [5] is “Not toxic”.
Turning to `Cc1cccc2c(CNc3nc(-c4cc5cc(Br)ccc5oc4=O)cs3)cc(=O)[nH]c12`, the inhibition in vivo at 100 mg/kg in the test on Rattus norvegicus [1] was 18.5%; in the test with Rattus norvegicus [2] it was 24.1%; with Rattus norvegicus [3], 8.76%; in the test on Rattus norvegicus [6], 9.19%; in the test with Rattus norvegicus [7], 14.5%; with Rattus norvegicus [8] it was 1.6%. In addition, the inhibition in vivo at 100 mg/kg with Rattus norvegicus [9] came to 16.9%; in the test on Rattus norvegicus [10], 3.12%. Besides, the Activity was 35.05% in the test on Mus musculus [4] and “Not toxic” with Mus musculus [5].
As to `O=c1cc(CNc2nc(-c3cc4ccccc4oc3=O)cs2)c2ccc(Cl)cc2[nH]1`, in the test on Mus musculus [5], the Activity entry is “Not toxic”.
Turning to `Cc1cccc2c(CNc3nc(-c4cc5cc(Br)cc(Br)c5oc4=O)cs3)cc(=O)[nH]c12`, the inhibition in vivo at 100 mg/kg was found to be 33.7% in the test on Rattus norvegicus [1]; 16.7% in the test on Rattus norvegicus [2]; 11.3% with Rattus norvegicus [3]; 16.3% in the test on Rattus norvegicus [6]; 22.7% with Rattus norvegicus [7]; 2.65% with Rattus norvegicus [8]. Besides, the inhibition in vivo at 100 mg/kg in the test on Rattus norvegicus [9] came out at 9.78%; in the test with Rattus norvegicus [10], 3.65%. Further, the Activity in the test on Mus musculus [4] is 62.73%; in the test with Mus musculus [5], “Not toxic”.
For the compound `O=c1cc(CNc2nc(-c3cc4cc(Br)cc(Br)c4oc3=O)cs2)c2ccc(Cl)cc2[nH]1`, the inhibition in vivo at 100 mg/kg is 41.5% in the test on Rattus norvegicus [1]; 18.7% in the test on Rattus norvegicus [2]; 12.6% in the test on Rattus norvegicus [3]; 13% with Rattus norvegicus [6]; 34.5% with Rattus norvegicus [7]; 2.89% in the test with Rattus norvegicus [8]. The figures for the inhibition in vivo at 100 mg/kg with Rattus norvegicus [9] and in the test with Rattus norvegicus [10] were 10.6% and 3.27%, respectively. For the same compound, the Activity is 78.22% in the test with Mus musculus [4] and “Not toxic” in the test on Mus musculus [5].
Turning to `O=c1cc(CNc2nc(-c3cc4cc(Br)ccc4oc3=O)cs2)c2cc(Cl)ccc2[nH]1`, the inhibition in vivo at 100 mg/kg is 28.6% in the test with Rattus norvegicus [1]; 15.6% with Rattus norvegicus [2]; 4.42% in the test with Rattus norvegicus [3]; 5.26% in the test with Rattus norvegicus [6]; 19.8% in the test on Rattus norvegicus [7]; 3.03% in the test on Rattus norvegicus [8]. For the same compound, the inhibition in vivo at 100 mg/kg worked out at 9.08% in the test on Rattus norvegicus [9] and 4.11% in the test on Rattus norvegicus [10]. Besides, the Activity was 88.89% with Mus musculus [4] and “Not toxic” with Mus musculus [5].

One may read the inhibition in vivo as the relative decrease from the control value, in per cent.
